Key:
[1] = system: SK-N-MC; assay: Antiproliferative activity against human SK-N-MC cells measured after 72 hrs at 37 degC by MTT assay; format: functional, cell-based
Method in brief: (§1)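 Cells seeded and left to attach 24 h, then exposed to control medium or chelator for 72 h at 37 °C; proliferation read by MTT assay.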

[2] = system: MRC5; assay: Antiproliferative activity against human MRC5 cells measured after 72 hrs at 37 degC by MTT assay; format: functional, cell-based; settings: MRC5, 72 h; method in brief: as §1
[3] = system: SK-N-MC; assay: Induction of cellular iron mobility in human SK-N-MC cells assessed as iron release at 25 uM for 3 hrs at 37 degC; format: functional
Method in brief: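 Cells prelabeled with 59Fe-transferrin (0.75 µM) 3 h at 37 °C, washed four times with ice-cold PBS, then given control medium or chelator (25 µM) 3 h at 37 °C; released 59Fe expressed as % of intracellular 59Fe. Mean ± SD, three experiments, triplicate determinations.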

[4] = system: SK-N-MC; assay: Inhibition of cellular iron uptake in human SK-N-MC cells assessed as iron uptake at 25 uM for 3 hrs at 37 degC relative to control; format: functional; set-up: scale not given: the % may be the effect or the level left
Method in brief: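 59Fe-transferrin (0.75 µM) given to cells 3 h at 37 °C with or without chelator (25 µM); washed four times on ice, internalized 59Fe measured and expressed as % of control. Mean ± SD of three experiments with three determinations each.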

SMILES | IC50 [1] | IC50 [2] | Activity [3] | Activity [4]
COc1ccc(/C(=N/NC(=S)Nc2ccccc2)c2cccc(C)n2)cc1OC | 0.62 µM | 2.11 µM | 21% | 58%
CNC(=S)N/N=C(/c1ccc(OC)cc1)c1cccc(C)n1 | > 6.25 µM | > 6.25 µM | 42% | 22%
COc1ccc(/C(=N/NC(N)=S)c2cccc(C)n2)cc1 | > 6.25 µM | > 6.25 µM | 15% | 14%
CNC(=S)N/N=C(/c1ccc(OC)c(OC)c1)c1cccc(C)n1 | > 6.25 µM | > 6.25 µM | 21% | 14%
Cc1cccc(/C(=N\NC(=S)Nc2ccccc2)c2ccccc2)n1 | 2.8 µM | > 6.25 µM | 9% | 58%
CNC(=S)N/N=C(/c1ccccc1)c1cccc(C)n1 | 5.32 µM | > 6.25 µM | 9% | 14%
CN(C)C(=S)NN=C(c1ccccn1)c1ccccn1 |  |  |  | 5%
COc1ccc(/C(=N/NC(N)=S)c2cccc(C)n2)cc1OC | > 6.25 µM | > 6.25 µM | 21% | 14%
COc1ccc(/C(=N/NC(=S)Nc2ccccc2)c2cccc(C)n2)cc1 | 1.75 µM | 3.81 µM | 15% | 58%

More lines, main results first:

IC50 [1] | SMILES | IC50 [2] | Activity [3] | Activity [4]
> 6.25 µM | CCNC(=S)N/N=C(/c1ccc(OC)cc1)c1cccc(C)n1 | > 6.25 µM | 15% | 14%
0.88 µM | CCNC(=S)N/N=C(/c1ccccc1)c1cccc(C)n1 | > 6.25 µM | 9% | 14%
21.6 µM | CC(=O)N(O)CCCCCNC(=O)CCC(=O)N(O)CCCCCNC(=O)CCC(=O)N(O)CCCCCN [DEFEROXAMINE] |  |  | 80%
0.009 µM | Cc1cccc(/C(=N\NC(=S)N(C)C)c2ccccc2)n1 | 0.021 µM | 9% | 14%
2.48 µM | COc1ccc(/C(=N/NC(=S)N(C)C)c2cccc(C)n2)cc1OC | > 6.25 µM | 41% | 14%
2.2 µM | COc1ccc(/C(=N/NC(=S)N(C)C)c2cccc(C)n2)cc1 | > 6.25 µM | 15% | 14%
> 6.25 µM | CCNC(=S)N/N=C(/c1ccc(OC)c(OC)c1)c1cccc(C)n1 | > 6.25 µM | 21% | 14%
> 6.25 µM | C=CCNC(=S)N/N=C(/c1ccc(OC)c(OC)c1)c1cccc(C)n1 | > 6.25 µM | 21% | 14%
> 6.25 µM | Cc1cccc(/C(=N\NC(N)=S)c2ccccc2)n1 | > 6.25 µM | 9% | 14%
> 6.25 µM | C=CCNC(=S)N/N=C(/c1ccccc1)c1cccc(C)n1 | > 6.25 µM | 9% | 14%
> 6.25 µM | C=CCNC(=S)N/N=C(/c1ccc(OC)cc1)c1cccc(C)n1 | > 6.25 µM | 15% | 14%

From ChEMBL document CHEMBL2331246, “Synthesis and biological evaluation of substituted 2-benzoylpyridine thiosemicarbazones: novel structure-activity relationships underpinning their anti-proliferative and chelation efficacy” (Bioorg Med Chem Lett, 2013)
